From ChEMBL document CHEMBL4257467, “Synthesis and pharmaceutical characterization of site specific mycophenolic acid-modified Xenopus glucagon-like peptide-1 analogs” (Medchemcomm, 2018)
Calls of active or inactive are those of the source. *1 amine or outer side, *2 acyl side, *3 side chain or, on linkers, in order; H or OH if unused. Where a SMILES comes first, the peptide text is derived from it. Side-chain parts run from the residue outwards. The star is where a group is joined. Mycophenolyl = COc1c(C)c2c(c(O)c1C/C=C(\C)CCC(=O)*)C(=O)OC2; γGlu = O=C(O)[C@H](CCC(=O)[*:2])N[*:1]; Ahx = NCCCCCC(=O)O

Experiments:
[1] = target: Glucagon-like peptide 1 receptor (Homo sapiens, UniProt P43220); assay: Agonist activity at human GLP1 receptor expressed in HEK293 cells assessed as increase in cAMP level after 30 mins by HTRF method; format: functional, cell-based
Summary of the method: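 HEK293 cells stably expressing human GLP-1 receptor, thawed, suspended in DMEM with 20 mM HEPES, 2 mM L-Glu, 0.5% FBS, 1% pen-strep. Compounds dissolved in DMSO, diluted in assay buffer to 1 × 10−13–1 × 10−6 M final, 30 min at 37 °C in 5% CO2. cAMP read by HTRF. EC50 as means ± SD of three individual experiments, n = 3.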

Albumin = Albumin (Homo sapiens, UniProt P02768); assay: Binding affinity to human serum albumin after 60 mins by ultrafiltration-based HPLC analysis; format: ADME; details: for fraction unbound at 1 h: human serum albumin, read-out: PB (converted)
Summary of the method: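 Peptide in PBS pH 7.4 (100 μg ml−1) mixed with HSA (10 mg ml−1 in PBS), incubated 60 min at 37 °C. Ultrafiltration through 30 kDa cutoff filter, 30 min at 3500 rpm. Free compound in filtrate by HPLC. Membrane adsorption checked (<4%). Repeated three times.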

Mus musculus [2] = assay: Antidiabetic activity in Kunming mouse assessed as reduction in blood glucose level at 25 nmol/kg, ip pretreated for 30 mins followed by glucose-challenge and measured after 15 to 120 mins by IPGTT; format: functional, organism-based
Summary of the method: (§1)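 Male Kunming mice (20–25 g, n = 6) fasted overnight. Peptide or saline 25 nmol kg−1 ip at −30 min, ip glucose 2 g kg−1 at 0 min. Tail-vein blood glucose by glucometer at −30, 0, 15, 30, 60 and 120 min. Glucose AUC0–120min calculated; means ± SD.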

Mus musculus [3] = assay: Antidiabetic activity in Kunming mouse assessed as reduction in blood glucose AUC at 25 nmol/kg, ip pretreated for 30 mins followed by glucose-challenge and measured after 15 to 120 mins by IPGTT; format: functional, organism-based; summary of the method: as §1
[4] = Half life in Sprague-Dawley rat plasma at 0.5 mL by LC-MS/MS analysis; format: ADME, cell-free; details: for half-life: Sprague-Dawley
Summary of the method: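 Plasma from male Sprague-Dawley rats (200–250 g). Peptide in PBS pH 7.4 added to initial 1000 ng ml−1 and incubated at 37 °C for 48 h. Samples at 2, 4, 8, 12, 24, 36, 48 h precipitated with acetonitrile containing 2% formic acid, centrifuged, analysed by LC-MS/MS in MRM mode. Degradation curves in triplicate.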

Albumin, sequence (P02768 whole entry): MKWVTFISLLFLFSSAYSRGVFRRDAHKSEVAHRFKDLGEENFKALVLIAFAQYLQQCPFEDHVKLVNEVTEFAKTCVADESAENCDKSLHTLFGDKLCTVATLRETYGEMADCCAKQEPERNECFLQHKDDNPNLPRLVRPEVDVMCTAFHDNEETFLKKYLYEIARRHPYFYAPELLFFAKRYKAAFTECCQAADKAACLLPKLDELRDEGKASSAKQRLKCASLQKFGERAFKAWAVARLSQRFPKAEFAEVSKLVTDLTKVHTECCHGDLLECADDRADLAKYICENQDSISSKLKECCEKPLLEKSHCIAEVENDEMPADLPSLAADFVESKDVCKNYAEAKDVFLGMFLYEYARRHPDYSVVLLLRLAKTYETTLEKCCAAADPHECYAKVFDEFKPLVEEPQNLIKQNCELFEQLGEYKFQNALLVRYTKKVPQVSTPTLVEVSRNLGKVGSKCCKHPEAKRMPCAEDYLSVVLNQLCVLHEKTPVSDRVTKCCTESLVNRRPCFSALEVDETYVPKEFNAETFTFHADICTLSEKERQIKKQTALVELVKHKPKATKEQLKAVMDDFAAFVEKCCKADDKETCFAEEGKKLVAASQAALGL
Glucagon-like peptide 1 receptor, sequence (P43220 whole entry): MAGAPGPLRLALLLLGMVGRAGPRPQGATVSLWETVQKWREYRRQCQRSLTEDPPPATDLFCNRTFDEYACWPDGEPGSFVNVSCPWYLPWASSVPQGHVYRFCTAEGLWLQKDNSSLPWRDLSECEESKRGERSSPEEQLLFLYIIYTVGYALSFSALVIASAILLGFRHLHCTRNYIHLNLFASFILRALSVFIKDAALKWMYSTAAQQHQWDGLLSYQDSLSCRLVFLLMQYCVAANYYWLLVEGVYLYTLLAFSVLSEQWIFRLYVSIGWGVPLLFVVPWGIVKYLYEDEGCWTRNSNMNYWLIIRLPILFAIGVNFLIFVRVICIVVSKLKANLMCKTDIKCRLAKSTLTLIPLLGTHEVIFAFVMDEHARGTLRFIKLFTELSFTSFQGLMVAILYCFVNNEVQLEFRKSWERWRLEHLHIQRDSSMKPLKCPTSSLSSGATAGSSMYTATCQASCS

PB (Albumin; isolated protein, 1 h) [%]	t1/2 [4] [h]	Compound	EC50 [1] [nM]	fraction unbound at 1 h (Albumin)	Activity (Mus musculus [2])	Activity (Mus musculus [3])	half-life [4] [h]
		H-HGEGTYTNDVTEYLEEEAAK([γGlu-Ahx-Mycophenolyl])EFIEWLIKGKPSSGAPPSKKKKKK-OH	2.8	0.361	Active	Active	22.1
97.8	> 48	SEMAGLUTIDE					
		CC[C@H](C)[C@H](NC(=O)[C@H](CC(C)C)NC(=O)[C@H](Cc1c[nH]c2ccccc12)NC(=O)[C@H](CCC(=O)O)NC(=O)[C@@H](NC(=O)[C@H](Cc1ccccc1)NC(=O)[C@H](CCC(=O)O)NC(=O)[C@H](CCCCNC(=O)CC[C@H](NC(=O)CCCCCNC(=O)CC/C(C)=C/Cc1c(O)c2c(c(C)c1OC)COC2=O)C(=O)O)NC(=O)[C@H](C)NC(=O)[C@H](C)NC(=O)[C@H](CCC(=O)O)NC(=O)[C@H](CCC(=O)O)NC(=O)[C@H](CCC(=O)O)NC(=O)[C@H](CC(C)C)NC(=O)[C@H](Cc1ccc(O)cc1)NC(=O)[C@H](CCC(=O)O)NC(=O)[C@@H](NC(=O)[C@@H](NC(=O)[C@H](CC(=O)O)NC(=O)[C@H](CC(N)=O)NC(=O)[C@@H](NC(=O)[C@H](Cc1ccc(O)cc1)NC(=O)[C@@H](NC(=O)CNC(=O)[C@H](CCC(=O)O)NC(=O)CNC(=O)[C@@H](N)Cc1cnc[nH]1)[C@@H](C)O)[C@@H](C)O)C(C)C)[C@@H](C)O)[C@@H](C)CC)C(=O)N[C@@H](CCCCN)C(=O)NCC(=O)N[C@@H](CCCCN)C(=O)N1CCC[C@H]1C(=O)N[C@@H](CO)C(=O)N[C@@H](CO)C(=O)NCC(=O)N[C@@H](C)C(=O)N1CCC[C@H]1C(=O)N1CCC[C@H]1C(=O)N1CCC[C@H]1C(=O)N[C@@H](CO)C(=O)O (H-HGEGTYTNDVTEYLEEEAAK([γGlu-Ahx-Mycophenolyl])EFIEWLIKGKPSSGAPPPS-OH)	4.1	0.351	Active	Active	19.3
